Key:
METTL3/14 = conditions: read-out: Km of SAM for METTL3/14; cited from earlier work
[1] = tested on: human AML patient derived xenografts (PDX); experiment: Human AML patient derived xenograft; assay type: in vivo, mouse
[2] = tested on: primary murine MLL-AF9/Flt3^Itd/+ AML; experiment: Primary murine MLL-AF9/Flt3Itd/+ AML in vivo model; design: species or system mouse
[3] = tested on: panel of human AML cell lines; experiment: Proliferation assay, AML cell line panel; assay type: cell-based; conditions: 0.04-50 μM, read on day 6
[4] = tested on: SP1 and BRD4 protein levels, MOLM-13 cells; experiment: Western blot of METTL3 biomarkers in MOLM-13; assay type: cell-based, human; conditions: MOLM-13, 72 hours
In short: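 MOLM-13 cells were exposed to DMSO or indicated concentrations of test compound for 72 h. Pellets were lysed in 50 mM Tris-HCl pH 8, 450 mM NaCl, 0.1% NP-40 and 1 mM EDTA, with 1 mM DTT and protease/phosphatase inhibitors. Immunoblots were probed with anti-SP1, N- and C-terminal anti-BRD4, and actin or GAPDH antibodies.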

[5] = tested on: m6A on poly-A+-enriched RNA, MOLM-13 cells; experiment: RNA nucleoside quantification by mass spectrometry in MOLM-13; assay type: cell-based, human; conditions: MOLM-13, 24 hours
[6] = tested on: normal haematopoietic stem and progenitor cells (HSPCs); experiment: Colony forming; assay type: cell-based, mouse; conditions: 1 μM, WT Lin- cells
In short: (§1)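 Lineage-negative cells from wild-type mice or primary murine AML cells, 10,000 per well, were plated in triplicate wells of M3434 methylcellulose with 1 μM test compound. Colonies were counted after 7 days. Another 10,000 cells were then re-seeded and re-counted weekly through the 3rd replating.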

[7] = Pharmacokinetic analysis in mice; assay type: in vivo, mouse; conditions: single intra-peritoneal dose of 50 mg/kg, over 24h
[8] = tested on: normal human cord blood CD34+ cells; experiment: Colony-forming efficiency of cord blood CD34+ cells; assay type: cell-based; conditions: 1, 5 or 10 µM
In short: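 Human cord-blood CD34+ cells were plated in StemMACS HSC-CFU semi-solid medium with the test compound at the indicated concentrations or DMSO. Colonies were counted by microscopy 12–14 days after plating.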

MOLM-13 cells = experiment: Polysome fractionation and RT-qPCR in MOLM-13 cells; assay type: cell-based, human
In short: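 MOLM-13 cells (5 × 10^7) were exposed to DMSO or 1 μM test compound for 72 h, then to 0.1 mg/ml cycloheximide for 5 min at 37 °C. Lysates were fractionated on a sucrose gradient. RNA from each fraction, or total RNA (RNeasy), was quantified by RT-qPCR in triplicate, normalised to GAPDH, using the standard-curve or comparative CT method.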

[9] = tested on: m6A peaks on poly-A+-enriched RNA, MOLM-13 cells; experiment: m6A-meRIP-seq and meRIP-qPCR in MOLM-13 cells; assay type: cell-based, human
METTL16 = biological target: T1, METTL16 (Homo sapiens, UniProt Q86W50); experiment: RNA methyltransferase RFMS activity assay; assay type: biochemical; conditions: dose-range, top concentration 120 μM
T1 sequence (Q86W50 1-562): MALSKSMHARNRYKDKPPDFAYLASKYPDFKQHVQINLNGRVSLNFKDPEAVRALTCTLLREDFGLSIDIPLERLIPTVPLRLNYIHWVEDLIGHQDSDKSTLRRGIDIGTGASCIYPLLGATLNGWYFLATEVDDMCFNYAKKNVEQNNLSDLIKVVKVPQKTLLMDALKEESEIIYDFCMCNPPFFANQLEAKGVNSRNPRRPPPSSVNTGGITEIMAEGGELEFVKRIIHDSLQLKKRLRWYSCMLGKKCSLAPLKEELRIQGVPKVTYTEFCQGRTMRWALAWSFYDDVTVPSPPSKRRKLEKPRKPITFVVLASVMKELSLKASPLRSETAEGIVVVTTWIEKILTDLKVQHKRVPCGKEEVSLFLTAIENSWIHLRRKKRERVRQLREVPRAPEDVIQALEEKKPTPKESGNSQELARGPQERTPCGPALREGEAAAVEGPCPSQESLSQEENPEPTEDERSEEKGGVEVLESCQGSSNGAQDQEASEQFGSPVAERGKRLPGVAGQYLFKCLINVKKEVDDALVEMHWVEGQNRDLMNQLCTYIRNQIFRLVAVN

panel of 468 kinases = experiment: KINOMEscan kinase binding panel; conditions: 10 µM; inhibition = less than 50% control activity
[10] = biological target: METTL3/METTL14 heterodimer (Homo sapiens, UniProt Q86U44); experiment: Surface plasmon resonance; assay type: binding; conditions: 50 µM SAM in running buffer
primary murine AML cells = experiment: Colony forming; assay type: cell-based, mouse; conditions: 1 μM
In short: as §1

[11] = tested on: MOLM-13 and primary murine AML cells; experiment: Flow cytometry of differentiation, cell cycle and apoptosis in AML cells; assay type: cell-based
In short: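 Human and/or mouse AML cells were exposed to DMSO or test compound and analysed at the indicated timepoints on an LSRFortessa. Myeloid differentiation was read by anti-mouse CD11b PE/Cy5 or anti-human CD11b PE staining. Apoptosis was read by Annexin V staining. Cell cycle was read by BrdU incorporation with FITC or APC BrdU flow kits.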

[12] = tested on: non-leukaemic haemopoietic cell line HPC7; assay type: cell-based
normal haematopoiesis = experiment: Toxicity on normal haematopoiesis in vivo; design: species or system mouse; conditions: 50 mg/kg daily for 14 days
[13] = murine or patient-derived AML cells from treated primary transplants
[14] = MOLM-13 and primary murine AML cells

Chain of METTL3/METTL14 heterodimer (Q86U44 whole entry): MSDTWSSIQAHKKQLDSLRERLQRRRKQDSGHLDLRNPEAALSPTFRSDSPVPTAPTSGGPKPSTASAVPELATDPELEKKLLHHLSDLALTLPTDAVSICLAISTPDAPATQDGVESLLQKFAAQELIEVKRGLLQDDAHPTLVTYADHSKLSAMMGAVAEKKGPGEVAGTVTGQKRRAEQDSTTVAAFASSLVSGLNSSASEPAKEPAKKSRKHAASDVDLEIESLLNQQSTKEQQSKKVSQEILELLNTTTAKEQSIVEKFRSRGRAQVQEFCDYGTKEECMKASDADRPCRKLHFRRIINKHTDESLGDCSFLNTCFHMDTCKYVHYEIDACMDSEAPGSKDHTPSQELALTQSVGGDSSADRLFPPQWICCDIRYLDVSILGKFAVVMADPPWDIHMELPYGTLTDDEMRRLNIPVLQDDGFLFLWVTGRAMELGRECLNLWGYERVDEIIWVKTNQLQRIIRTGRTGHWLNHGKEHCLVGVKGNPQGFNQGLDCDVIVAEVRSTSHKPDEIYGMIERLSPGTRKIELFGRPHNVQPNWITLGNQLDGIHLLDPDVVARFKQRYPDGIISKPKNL
Chain of METTL3/METTL14 heterodimer (Q9HCE5 whole entry partner): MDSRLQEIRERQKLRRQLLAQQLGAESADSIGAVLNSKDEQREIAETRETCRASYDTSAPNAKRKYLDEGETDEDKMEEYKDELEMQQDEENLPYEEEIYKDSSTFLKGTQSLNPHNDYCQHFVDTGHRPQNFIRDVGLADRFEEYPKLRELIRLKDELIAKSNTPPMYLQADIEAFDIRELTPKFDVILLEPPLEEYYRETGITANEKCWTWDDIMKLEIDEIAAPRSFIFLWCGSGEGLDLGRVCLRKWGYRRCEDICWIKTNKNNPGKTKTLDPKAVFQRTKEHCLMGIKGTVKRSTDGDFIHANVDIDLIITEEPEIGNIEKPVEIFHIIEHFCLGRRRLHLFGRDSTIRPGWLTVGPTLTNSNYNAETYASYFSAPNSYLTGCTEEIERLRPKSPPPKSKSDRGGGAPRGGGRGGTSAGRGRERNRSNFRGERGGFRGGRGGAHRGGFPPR

C[S+](CC[C@H](N)C(=O)[O-])C[C@H]1O[C@@H](n2cnc3c(N)ncnc32)[C@H](O)[C@@H]1O (stereo partly shown) [SAM, S-adenosyl methionine]
Km (METTL3/14): 100 nM

O=C(NCc1cn2cc(CNCC3CCCCC3)ccc2n1)c1cc(=O)n2ccccc2n1 [STM2457]
human CD45+ cells in bone marrow and spleen ([1]; 50 mg/kg): reduction of human CD45^+ cells in bone marrow and spleen
mouse lifespan in PDX ([1]; 50 mg/kg IP daily): significantly prolonged
toxicity and body weight in PDX mice ([1]; 50 mg/kg IP daily): no overt toxicity or effect on mouse body weight
engraftment and AML expansion in PDX ([1]; 50 mg/kg IP daily, 3 PDX models): impairment of engraftment and AML expansion
total m6A levels on poly-A+-enriched RNA in PDX bone marrow ([1]; 30 or 50 mg/kg): significantly reduced
CD48+ intensity of L-GMP cells ([2]; 30 mg/kg): increased
engrafted AML cells in bone marrow ([2]; 30 mg/kg): reduction in the engrafted AML cells
spleen size ([2]; 30 mg/kg): reduction in spleen size
CD93+ and L-GMP leukaemia stem cell populations ([2]; bone marrow, PDX 50 mg/kg and murine model 30 mg/kg): significantly reduced
AML cells in peripheral blood after re-transplantation [2, 13]: marked decrease
lifespan after re-transplantation [2, 13]: significant lifespan prolongation
proliferation of human AML cell line panel [3]: significant growth reduction in a concentration-dependent manner
SP1 and BRD4 protein levels [4]: dose-dependent reduction
m6A on poly-A+-enriched RNA [5]: concentration-dependent reduction
other RNA modifications (m6Am, m6_2A, m7G) on poly-A+-enriched RNA [5]: No changes were detected
colony forming of normal haematopoietic stem and progenitor cells (HSPCs) [6]: no effect
half-life / exposure in vivo [7]: sufficient half-life
colony-forming ability of normal human cord blood CD34+ cells [8]: did not affect
polysome profile (MOLM-13 cells; MOLM-13, 1μM, 72 hours): loss of high polysome fractions
overall RNA expression levels of BRD4 and SP1 (MOLM-13 cells; MOLM-13, RT-qPCR of total RNA): showed no alterations
m6A levels in METTL3-dependent substrates including HOXA10 and MYC (meRIP-qPCR) ([9]; MOLM-13, 1 µM, 24 or 48 hours): reduced m^6A levels
m6A peaks reduced upon treatment ([9]; MOLM-13, 1 μM, 48 hours, of 11,909 m6A peaks identified): 4,666
inhibition of METTL16 (METTL16): no inhibition
inhibitory effect on kinase panel (panel of 468 kinases): no inhibitory effect
binding mode with SAM in the SPR running buffer [10]: co-factor competitive binding mode
clonogenic potential of primary murine AML cells (primary murine AML cells): significantly reduced
apoptosis in human and mouse AML models ([11]; Annexin V, 1 µM): induced apoptosis
cell cycle (BrdU) [11, 14]: cell cycle arrest
myeloid differentiation (CD11b/Mac1) [11, 14]: significant myeloid differentiation
apoptosis in normal non-leukaemic haemopoietic cells ([12]; Annexin V, 1 µM): not in normal non-leukaemic haemopoietic cells
differentiation and cell cycle in HPC7 ([12]; non-leukaemic HPC7, 1 µM): the same effects were not identified
bone marrow HSCs and early progenitors, peripheral blood counts, body weight (normal haematopoiesis): No significant changes
m6A levels on poly-A+-enriched RNA of healthy bone marrow (normal haematopoiesis): significantly reduced
